Test results reported in ChEMBL document CHEMBL4177551, “Bioactive Triterpenoids from the Twigs of Chaenomeles sinensis” (J Nat Prod, 2017).

Legend:
SK-OV-3 = experiment: Cytotoxicity against human SKOV3 cells assessed as inhibition of cell growth by SRB assay; type: functional, cell-based
How it was run: (§1)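 Human tumour lines A549, SK-OV-3, SK-MEL-2 and HCT15 (from ATCC) were tested by sulforhodamine B assay. IC50 is the concentration giving 50% inhibition of cell growth. Cisplatin served as positive control.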

HCT-15 = experiment: Cytotoxicity against human HCT15 cells assessed as inhibition of cell growth by SRB assay; type: functional, cell-based; how it was run: as §1
SK-MEL-2 = experiment: Cytotoxicity against human SK-MEL-2 cells assessed as inhibition of cell growth by SRB assay; type: functional, cell-based; how it was run: as §1
C6 = experiment: Neuroprotective activity in rat C6 cells assessed as induction of nerve growth factor secretion at 20 uM incubated for 24 hrs by ELISA method relative to untreated control; type: functional
How it was run: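 C6 glioma cells seeded at 1 × 10^5 cells/well and cultured 24 h. They were then switched to serum-free DMEM with compound at 20 μM for a further 24 h. NGF secreted into the conditioned medium was quantified by ELISA and expressed as percent of untreated control (100%). Mean ± SD of three independent experiments.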

A549 = experiment: Cytotoxicity against human A549 cells assessed as inhibition of cell growth by SRB assay; type: functional, cell-based; how it was run: as §1
[1] = Cytotoxicity in rat C6 cells assessed as cell viability at 20 uM incubated for 24 hrs by MTT assay relative to untreated control; type: cell-based; conditions: read-out: Activity
How it was run: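 C6 glioma cells were seeded at 1 × 10^5 cells/well. After 24 h, medium was switched to serum-free DMEM and compounds were added at 20 μM for 24 h. Viability was read by MTT and expressed as % of untreated cells. Values are means ± SD of three independent experiments.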

[2] = Cytotoxicity in mouse BV2 cells assessed as cell viability at 20 uM incubated for 24 hrs by MTT assay relative to untreated control; type: cell-based, BV-2; conditions: read-out: Activity
How it was run: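 BV2 cells in the LPS-stimulated NO assay (LPS 100 ng/mL, 24 h) were exposed to 20 μM compound. Viability was read by MTT assay and expressed as percent. Mean ± SD of three independent experiments.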

BV-2 = experiment: Anti-inflammatory in mouse BV2 cells assessed as inhibition of LPS-induced nitric oxide production pre-incubated before LPS challenge for 24 hrs by Griess reagent based assay; type: functional, cell-based
How it was run: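 BV2 microglia seeded at 4 × 10^4 cells/well, treated with or without graded compound concentrations, then stimulated with LPS (100 ng/mL) for 24 h. Nitrite in the medium was measured with Griess reagent (0.1% N-1-naphthylethylenediamine dihydrochloride, 1% sulfanilamide, 5% phosphoric acid), 1:1 with supernatant for 10 min, A570. Quantified against a sodium nitrite standard. IC50 = concentration giving 50% inhibition of NO production.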

IC50 (BV-2) [µM] | SMILES | IC50 (SK-OV-3) [µM] | IC50 (HCT-15) [µM] | IC50 (SK-MEL-2) [µM] | Activity (C6) [%] | IC50 (A549) [µM] | viability at 24 h, 20 µM [1] [%] | viability at 24 h, 20 µM [2] [%]
– | C=C(C)[C@@H]1CC[C@]2(C(=O)O)CC[C@]3(C)[C@H](CC[C@@H]4[C@@]5(C)CC[C@H](OC(=O)/C=C/c6ccc(O)c(O)c6)C(C)(C)[C@@H]5CC[C@]43C)[C@@H]12 | > 10 | > 10 | > 10 | 355.7 | 9.9 | 95 | –
21.6 | CC1(C)CC[C@]2(C(=O)O)CC[C@]3(C)C(=CC[C@@H]4[C@@]5(C)C[C@@H](O)[C@@H](O)C(C)(C)[C@@H]5CC[C@]43C)[C@@H]2C1 | – | – | – | – | – | – | 87
– | C=C(C)[C@@H]1CC[C@]2(CO)CC[C@]3(C)[C@H](CC[C@@H]4[C@@]5(C)CC[C@H](OC(=O)/C=C\c6ccc(O)c(O)c6)C(C)(C)[C@@H]5CC[C@]43C)[C@@H]12 | 8.4 | > 10 | 2 | – | > 10 | – | –
37.1 | COc1cc(/C=C\C(=O)O[C@H]2[C@H](O)C[C@]3(C)[C@H]4CC=C5[C@H]6[C@](C(=O)O)(CC[C@@H](C)[C@@]6(C)O)CC[C@@]5(C)[C@]4(C)CC[C@H]3C2(C)C)ccc1O | – | – | – | – | – | – | 111
– | C=C(C)[C@@H]1CC[C@]2(CO)CC[C@]3(C)[C@H](CC[C@@H]4[C@@]5(C)CC[C@H](OC(=O)/C=C/c6ccc(O)c(O)c6)C(C)(C)[C@@H]5CC[C@]43C)[C@@H]12 | 9 | > 10 | 2.9 | – | > 10 | – | –
47.1 | C[C@H]1[C@H](C)CC[C@]2(C(=O)O)CC[C@]3(C)C(=CC[C@@H]4[C@@]5(C)C[C@@H](O)[C@H](O)C(C)(C)[C@@H]5CC[C@]43C)[C@H]12 [COROSOLIC ACID] | – | – | – | – | – | – | 100
17.8 | CC1(C)CC[C@]2(C(=O)O)CC[C@]3(C)C(=CC[C@@H]4[C@@]5(C)C[C@@H](O)[C@H](O)C(C)(C)[C@@H]5CC[C@]43C)[C@@H]2C1 [MASLINIC ACID] | – | – | – | – | – | – | 30.4
– | CCCCC/C=C/C(=O)CCc1ccc(O)c(OC)c1 [SHOGAOL] | – | – | – | 168.6 | – | 126 | –
21.8 | CNC(=N)NCCC[C@H](N)C(=O)O [TILARGININE] | – | – | – | – | – | – | 114
– | C[C@@H]1CC[C@]2(C(=O)O)CC[C@]3(C)C(=CC[C@@H]4[C@@]5(C)C[C@@H](O)[C@H](O)C(C)(C)[C@@H]5CC[C@]43C)[C@@H]2[C@]1(C)O [TOMENTIC ACID] | – | – | – | 167.4 | – | 100 | –

SMILES | IC50 (BV-2) [µM] | IC50 (SK-OV-3) [µM] | IC50 (HCT-15) [µM] | IC50 (SK-MEL-2) [µM] | Activity (C6) [%] | IC50 (A549) [µM] | viability at 24 h, 20 µM [1] [%] | viability at 24 h, 20 µM [2] [%]
C=C(C)[C@@H]1CC[C@]2(C(=O)O)CC[C@]3(C)[C@H](CC[C@@H]4[C@@]5(C)CC[C@H](OC(=O)/C=C\c6ccc(O)c(O)c6)C(C)(C)[C@@H]5CC[C@]43C)[C@@H]12 | 13.4 | 7.5 | 3.8 | 6.7 | – | 0.9 | – | 35.3
C=C(C)[C@@H]1CC[C@]2(C(=O)O)CC[C@]3(C)[C@H](CC[C@@H]4[C@@]5(C)C[C@@H](O)[C@H](O)C(C)(C)[C@@H]5CC[C@]43C)[C@@H]12 [ALPHITOLIC ACID] | 14.5 | – | – | – | – | – | – | 71
C=C(C)[C@@H]1CC[C@]2(C(=O)O)CC[C@]3(C)[C@H](CC[C@@H]4[C@@]5(C)CC[C@H](O)C(C)(C)[C@@H]5CC[C@]43C)[C@@H]12 [BETULINIC ACID] | 4.5 | > 10 | 8.7 | > 10 | 177.6 | 3.1 | 77.3 | 59.6
C=C(C)[C@@H]1CC[C@]2(CO)CC[C@]3(C)[C@H](CC[C@@H]4[C@@]5(C)CC[C@H](O)[C@](C)(CO)[C@@H]5CC[C@]43C)[C@@H]12 [ILEKUDINOL C] | 25.5 | > 10 | > 10 | > 10 | – | 5.1 | – | 88
